24 compounds from ChEMBL document CHEMBL1127388, “Synthesis and structure-activity relationships in a series of antiinflammatory corticosteroid analogues, halomethyl androstane-17 beta-carbothioates and -17 beta-carboselenoates” (1994) can be followed below.

Format in all cases: functional
The species entered for one test is Homo sapiens. Description: Tested for human vasoconstrictor activity relative to fluocinolone acetonide (100).
Test [1] has as its system Mus musculus. In words: Systemic corticosteroid activity after topical application relative to fluocinolone acetonide in mice. In short, it runs like this:
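Mice (25–30 g), nine groups of 10, given topical steroid in acetone daily for seven consecutive days; reference fluocinolone acetonide daily doses 0.47, 1.9, 7.5 and 30 µg; vehicle controls. Day after last dose, Et₂O vapor stress 1 min, re-anaesthetised with Et₂O; blood of two mice pooled; plasma corticosterone read fluorimetrically; potency from log daily dose vs corticosterone.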

Test [2] deals with Mus musculus. In words: Topical anti-inflammatory activity relative to fluocinolone acetonide in mice. In short, it runs like this: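 Croton oil ear test in mice (22–28 g), nine groups of 10; steroid dissolved in croton oil (2 vol)/EtOH (20)/Et₂O (78), 0.02 mL to inner aspect of both ears; reference doses 0.015, 0.06, 0.25, 1 µg; untreated-oil controls; ears weighed after 6 h; potency from log dose vs ear weight.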

Test [3] relates to Rattus norvegicus. In words: Systemic corticosteroid activity after topical application relative to fluocinolone acetonide in rats. In short, it runs like this:
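Rats (170–200 g), seven groups of six, fur clipped, ca. 2 cm² dorsal area dosed once daily for seven days with steroid in acetone (0.02 mL; reference 0.5, 2, 8 µg). Day after final dose: Et₂O stress 1 min, 20 min later pentobarbitone i.p., cardiac blood; fluorimetric plasma corticosterone or adrenal weights; potency from log daily dose.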

For test [4], the system named is Rattus norvegicus. Description: Topical anti-inflammatory activity relative to fluocinolone acetonide in rats. In outline:
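Modified Tonelli croton oil ear test: rats (54–70 g), 7 groups of 10; graded steroid doses in croton oil (5 vol)/EtOH (20)/Et₂O (75), 0.04 mL to inner aspect of both ears (reference 0.06, 0.25, 1 µg); control gets unmedicated oil. After 6 h, CO₂ kill, ears weighed separately; relative potency by ANOVA on log dose and ear weight.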

Regarding `CC(=O)O[C@]1(C(=O)SCF)[C@H](C)CC2C3C[C@H](F)C4=CC(=O)C=C[C@]4(C)[C@@]3(F)[C@@H](O)C[C@@]21C` (stereo partly specified), the Activity is on record as 392 in the test filed under Homo sapiens; 2.9 with Mus musculus [1]; 76 in the test with Mus musculus [2]; 3 in the test with Rattus norvegicus [3]; 88 in the test with Rattus norvegicus [4].

For `C=C1CC2C3C[C@H](F)C4=CC(=O)C=C[C@]4(C)[C@@]3(F)[C@@H](O)C[C@]2(C)[C@@]1(OC(=O)CC)C(=O)SCCl` (stereo partly specified), the Activity in the test filed under Homo sapiens is on record as 170; in the test with Mus musculus [1], greater than 100; with Mus musculus [2], 108.

In the case of `CC(=O)O[C@]1(C(=O)SCF)[C@@H](C)CC2C3CCC4=CC(=O)C=C[C@]4(C)[C@@]3(F)[C@@H](O)C[C@@]21C` (stereo partly specified), the Activity in the test listed under Homo sapiens was 1388; in the test on Mus musculus [2] it was 67; in the test with Rattus norvegicus [3] it was 13.5; in the test with Rattus norvegicus [4], 40.

For the compound `CCCC(=O)O[C@]1(C(=O)SCF)[C@H](C)CC2C3C[C@H](F)C4=CC(=O)C=C[C@]4(C)[C@@]3(F)[C@@H](O)C[C@@]21C` (stereo partly specified), the Activity in the test filed under Homo sapiens is 299; in the test with Mus musculus [1] it was 0.7; with Mus musculus [2], 55; with Rattus norvegicus [4], 55.

For `CCC(=O)O[C@]1(C(=O)SCF)[C@H](C)C[C@H]2[C@@H]3C[C@H](F)C4=CC(=O)C=C[C@]4(C)[C@@]3(F)[C@@H](O)C[C@@]21C` [FLUTICASONE PROPIONATE], the Activity in the test filed under Homo sapiens stood at 945; in the test on Mus musculus [1] it was 1; in the test on Mus musculus [2] it was 113; in the test with Rattus norvegicus [3], 1.5; in the test with Rattus norvegicus [4], 85.

On to `CCC(=O)O[C@]1(C(=O)SCCl)[C@@H](C)CC2C3CCC4=CC(=O)C=C[C@]4(C)[C@H]3[C@@H](O)C[C@@]21C` (stereo partly specified), for which the Activity in the test filed under Homo sapiens stood at 295; with Mus musculus [2], 27; with Rattus norvegicus [3] it was 1.4; with Rattus norvegicus [4], 29.

In the case of `CCC(=O)O[C@]1(C(=O)SCCl)[C@@H](C)CC2C3CCC4=CC(=O)C=C[C@]4(C)[C@@]3(F)[C@@H](O)C[C@@]21C` (stereo partly specified), the Activity in the test listed under Homo sapiens stood at 1469; in the test on Mus musculus [1], 44; in the test with Mus musculus [2], 41; in the test on Rattus norvegicus [3], 0.9; in the test on Rattus norvegicus [4] it was 36.

Take `CCC(=O)O[C@]1(C(=O)SCF)[C@H](C)CC2C3CCC4=CC(=O)C=C[C@]4(C)[C@@]3(F)[C@@H](O)C[C@@]21C` (stereo partly specified): the Activity in the test filed under Homo sapiens is given as 653.

Consider `C=C1CC2C3C[C@H](F)C4=CC(=O)C=C[C@]4(C)[C@@]3(F)[C@@H](O)C[C@]2(C)[C@@]1(OC(=O)CC)C(=O)SCF` (stereo partly specified), for which the results for the Activity in the test filed under Homo sapiens, with Mus musculus [1] and in the test with Mus musculus [2] were 1048, greater than 100 and 197, respectively.

In the test filed under Homo sapiens, `CCC(=O)O[C@]1(C(=O)SCI)[C@@H](C)CC2C3CCC4=CC(=O)C=C[C@]4(C)[C@@]3(F)[C@@H](O)C[C@@]21C` (stereo partly specified) gave an Activity of 41.

On to `CCC(=O)O[C@]1(C(=O)SCF)[C@@H](C)CC2C3CCC4=CC(=O)C=C[C@]4(C)[C@@]3(F)[C@@H](O)C[C@@]21C` (stereo partly specified), for which the Activity was 1262 in the test listed under Homo sapiens; 450 in the test with Mus musculus [1]; 89 with Mus musculus [2]; 13 in the test on Rattus norvegicus [3]; 39 in the test with Rattus norvegicus [4].

In the case of `CCC(=O)O[C@]1(C(=O)SCF)[C@@H](C)CC2C3CCC4=CC(=O)C=C[C@]4(C)[C@H]3[C@@H](O)C[C@@]21C` (stereo partly specified), the Activity in the test listed under Homo sapiens is 800; in the test with Mus musculus [2], 50; in the test on Rattus norvegicus [3], 5.1; with Rattus norvegicus [4], 44.

As for `CC1(C)O[C@@H]2C[C@H]3[C@@H]4C[C@H](F)C5=CC(=O)C=C[C@]5(C)[C@@]4(F)[C@@H](O)C[C@]3(C)[C@]2(C(=O)CO)O1` [FLUOCINOLONE ACETONIDE], the Activity in the test listed under Homo sapiens, in the test on Mus musculus [1], with Mus musculus [2], with Rattus norvegicus [3] and in the test on Rattus norvegicus [4] was 100 in each case.

As for `C=C1CC2C3CCC4=CC(=O)C=C[C@]4(C)[C@@]3(F)[C@@H](O)C[C@]2(C)[C@@]1(OC(=O)CC)C(=O)SCCl` (stereo partly specified), the Activity in the test filed under Homo sapiens was 365; in the test with Mus musculus [1], 2; in the test with Mus musculus [2] it was 42; with Rattus norvegicus [3], 0.8; in the test on Rattus norvegicus [4], 12.

Turning to `CCC(=O)O[C@]1(C(=O)SCCl)[C@H](C)CC2C3C[C@H](F)C4=CC(=O)C=C[C@]4(C)[C@@]3(F)[C@@H](O)C[C@@]21C` (stereo partly specified), the Activity in the test listed under Homo sapiens was 124; in the test on Mus musculus [1] it was 0.04; in the test on Mus musculus [2] it was 56; in the test with Rattus norvegicus [3], less than 0.02; with Rattus norvegicus [4], 29.

Regarding `CC(=O)O[C@]1(C(=O)SCCl)[C@@H](C)CC2C3CCC4=CC(=O)C=C[C@]4(C)[C@@]3(F)[C@@H](O)C[C@@]21C` (stereo partly specified), the Activity is recorded as 544 in the test filed under Homo sapiens; 14.7 with Mus musculus [1]; 59 in the test with Mus musculus [2]; 0.5 in the test with Rattus norvegicus [3]; 24 with Rattus norvegicus [4].

Regarding `C=C1CC2C3CCC4=CC(=O)C=C[C@]4(C)[C@@]3(F)[C@@H](O)C[C@]2(C)[C@@]1(OC(=O)CC)C(=O)[Se]C` (stereo partly specified), the Activity is listed as 187 in the test filed under Homo sapiens, 27 in the test on Mus musculus [2], less than 0.2 in the test with Rattus norvegicus [3] and 19 with Rattus norvegicus [4].

In the case of `CCCC(=O)O[C@]1(C(=O)SCCl)[C@@H](C)CC2C3CCC4=CC(=O)C=C[C@]4(C)[C@@]3(F)[C@@H](O)C[C@@]21C` (stereo partly specified), the Activity in the test filed under Homo sapiens is given as 143.

On to `CCC(=O)O[C@]1(C(=O)SCF)CCC2C3CCC4=CC(=O)C=C[C@]4(C)[C@@]3(F)[C@@H](O)C[C@@]21C` (stereo partly specified), for which the Activity in the test listed under Homo sapiens was determined as 1984; with Mus musculus [1], 149; in the test with Mus musculus [2] it was 63; with Rattus norvegicus [3], 1.5; in the test on Rattus norvegicus [4], 39.

`CCC(=O)O[C@]1(C(=O)SCBr)[C@@H](C)CC2C3CCC4=CC(=O)C=C[C@]4(C)[C@@]3(F)[C@@H](O)C[C@@]21C` (stereo partly specified) returned an Activity in the test listed under Homo sapiens of 254.

With `C=C1CC2C3CCC4=CC(=O)C=C[C@]4(C)[C@@]3(F)[C@@H](O)C[C@]2(C)[C@@]1(OC(=O)CC)C(=O)[Se]CCl` (stereo partly specified), the Activity in the test filed under Homo sapiens is reported as 200; in the test on Mus musculus [1] it was 2; in the test on Mus musculus [2], 40; in the test with Rattus norvegicus [4], 16.

For `CCC(=O)O[C@]1(C(=O)SCCl)CCC2C3CCC4=CC(=O)C=C[C@]4(C)[C@@]3(F)[C@@H](O)C[C@@]21C` (stereo partly specified), the figures for the Activity in the test filed under Homo sapiens, in the test with Mus musculus [1] and in the test with Mus musculus [2] were 916, 100 and 20, respectively.

With `C=C1CC2C3CCC4=CC(=O)C=C[C@]4(C)[C@@]3(F)[C@@H](O)C[C@]2(C)[C@@]1(OC(=O)CC)C(=O)SCF` (stereo partly specified), the Activity in the test filed under Homo sapiens is recorded as 1497; in the test on Mus musculus [1], 44; in the test on Mus musculus [2] it was 41; in the test with Rattus norvegicus [3], 2.5; in the test with Rattus norvegicus [4], 20.

In the case of `CCC(=O)O[C@]1(C(=O)SCF)CCC2C3C[C@H](F)C4=CC(=O)C=C[C@]4(C)[C@H]3[C@@H](O)C[C@@]21C` (stereo partly specified), the Activity in the test listed under Homo sapiens was 697; in the test with Mus musculus [1] it was greater than 200; with Mus musculus [2], 56; with Rattus norvegicus [4], 97.
